Laboratory results as given in ChEMBL document CHEMBL4270594, “Design, synthesis and pharmacological evaluation of new 3-(1H-benzimidazol-2-yl)quinolin-2(1H)-one derivatives as potential antitumor agents” (Eur J Med Chem, 2018).
Activity calls are given as the source filed them. No cut-off for these calls is given here.

Key:
SK-OV-3 = assay: Cytotoxicity against human SKOV3 cells after 48 hrs by MTT assay; assay type: functional, cell-based; conditions: SK-OV-3, 48 h
In short: (§1)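 MTT cytotoxicity assay run against HepG2 and BEL-7404 liver cancer, SK-OV-3 ovarian, NCI-H460 large-cell lung cancer and HL-7702 normal liver cells. 5-fluorouracil and cisplatin served as positive controls. IC50 is given as mean ± SD of three repeat experiments.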

NCI-H460 [1] = assay: Antitumor activity against human NCI-H460 cells xenografted in Balb/c nude mouse assessed as induction of necrosis at 25 to 50 mg/kg, ip bid for 13 days measured on day 14 post last dose by hematoxylin and eosin staining based microscopic method; assay type: functional, organism-based
HepG2 [2] = assay: Induction of apoptosis in human HepG2 cells transfected with p53 siRNA assessed as live cells after 24 hrs by Annexin V-FITC/ propidium iodide staining based flow cytometry (reference value: 69.9 to 70.3%); assay type: functional
Mus musculus [3] = assay: Toxicity in Balb/c nude mouse xenografted with human NCI-H460 cells assessed as change in body weight at 25 to 50 mg/kg, ip bid for 13 days; assay type: organism-based; conditions: in vivo, 312 h
In short: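 SPF BALB/c nude mice bearing NCI-H460 xenografts, randomized and given 25 or 50 mg/kg in 5% DMSO/saline vehicle, with cisplatin 2 mg/kg as positive control; body weight tracked over the 13-day treatment; n = 6.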

Mus musculus [4] = assay: Upregulation of caspase-9 protein expression in tumor tissues of Balb/c nude mouse xenografted with human NCI-H460 cells at 25 to 50 mg/kg, ip bid for 13 days measured on day 14 by Western blot analysis; assay type: functional, organism-based
In short: (§2)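 Tumors from NCI-H460 xenografted BALB/c nude mice (25 or 50 mg/kg, vehicle 5% DMSO in saline) collected at day 14; protein levels in tumor tissue determined by western blot versus vehicle control.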

Mus musculus [5] = assay: Downregulation of Bcl2 protein expression in tumor tissues of Balb/c nude mouse xenografted with human NCI-H460 cells at 25 to 50 mg/kg, ip bid for 13 days measured on day 14 by Western blot analysis; assay type: functional, organism-based
HepG2 [6] = assay: Cytotoxicity against human HepG2 cells after 48 hrs by MTT assay; assay type: functional, cell-based; conditions: HepG2, 48 h; in short: as §1
BEL-7404 tumor cell line = assay: Cytotoxicity against human Bel7404 cells after 48 hrs by MTT assay; assay type: functional, cell-based; conditions: BEL-7404, 48 h; in short: as §1
Mus musculus [7] = assay: Toxicity in Kunming mouse assessed as change in body weight at 50 mg/kg/day, ip for 14 consecutive days measured daily during compound dosing; assay type: organism-based; conditions: in vivo
In short: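 Kunming mice dosed intraperitoneally at 50 mg/kg per day for 14 consecutive days, compound dissolved in 5% v/v DMSO/saline; body weight recorded daily as a systemic toxicity parameter against a control group; six mice per group.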

Mus musculus [8] = assay: Upregulation of Bax protein expression in tumor tissues of Balb/c nude mouse xenografted with human NCI-H460 cells at 25 to 50 mg/kg, ip bid for 13 days measured on day 14 by Western blot analysis; assay type: functional, organism-based; in short: as §2
L02 = assay: Cytotoxicity against human HL-7702 cells after 48 hrs by MTT assay; assay type: cell-based; conditions: L02, 48 h; in short: as §1
Mus musculus [9] = assay: Toxicity in Kunming mouse assessed as signs of peritonitis or damage to kidney at 50 mg/kg/day, ip for 14 consecutive days by microscopic method; assay type: organism-based; conditions: in vivo
In short: (§3)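 Kunming mice given 50 mg/kg/day ip in 5% v/v DMSO/saline for 14 days; kidney, heart and liver harvested, sectioned for pathology slices and examined microscopically for peritonitis or organ damage versus control mice.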

HepG2 [10] = assay: Induction of apoptosis in human HepG2 cells transfected with p53 siRNA assessed as late apoptotic cells after 24 hrs by Annexin V-FITC/ propidium iodide staining based flow cytometry (reference value: 7.99 to 8.6%); assay type: functional
NCI-H460 [11] = assay: Antitumor activity against human NCI-H460 cells xenografted in Balb/c nude mouse assessed as relative tumor volume increment rate at 50 mg/kg, ip bid for 13 days measured on day 14 post last dose relative to control; assay type: functional
In short: (§4)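 SPF BALB/c nude mice carrying NCI-H460 xenografts were randomly grouped and given 25 or 50 mg/kg. Vehicle (5% DMSO in saline, v/v) and cisplatin 2 mg/kg were the controls, n = 6 per group. Tumour volume was followed to give the relative tumour increment rate (T/C, %). Tumours were harvested and weighed on day 14 to give the weight inhibitory rate.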

Mus musculus [12] = assay: Toxicity in Kunming mouse assessed as signs of peritonitis or damage to liver at 50 mg/kg/day, ip for 14 consecutive days by microscopic method; assay type: organism-based; conditions: in vivo; in short: as §3
HepG2 [13] = assay: Induction of apoptosis in human HepG2 cells transfected with p53 siRNA assessed as early apoptotic cells after 24 hrs by Annexin V-FITC/ propidium iodide staining based flow cytometry (reference value: 5.99 to 6.01%); assay type: functional
NCI-H460 [14] = assay: Cytotoxicity against human NCI-H460 cells after 48 hrs by MTT assay; assay type: functional, cell-based; conditions: NCI-H460, 48 h; in short: as §1
NCI-H460 [15] = assay: Antitumor activity against human NCI-H460 cells xenografted in Balb/c nude mouse assessed as tumor growth inhibition at 25 mg/kg, ip bid for 13 days measured on day 14 post last dose relative to control; assay type: functional; conditions: read-out: TGI; in short: as §4
NCI-H460 [16] = assay: Antitumor activity against human NCI-H460 cells xenografted in Balb/c nude mouse assessed as relative tumor volume increment rate at 25 mg/kg, ip bid for 13 days measured on day 14 post last dose relative to control; assay type: functional; in short: as §4
HepG2 [17] = assay: Cell cycle arrest in human HepG2 cells transfected with p53 siRNA assessed as accumulation at G2-phase after 48 hrs by propidium iodide staining based flow cytometry (reference value: 21.72 to 23.39%); assay type: functional
NCI-H460 [18] = assay: Antitumor activity against human NCI-H460 cells xenografted in Balb/c nude mouse assessed as tumor growth inhibition at 50 mg/kg, ip bid for 13 days measured on day 14 post last dose relative to control; assay type: functional; conditions: read-out: TGI; in short: as §4
Mus musculus [19] = assay: Upregulation of cytochrome-c expression in tumor tissues of Balb/c nude mouse xenografted with human NCI-H460 cells at 25 to 50 mg/kg, ip bid for 13 days measured on day 14 by Western blot analysis; assay type: functional, organism-based; in short: as §2
HepG2 [20] = assay: Cell cycle arrest in human HepG2 cells transfected with p53 siRNA assessed as accumulation at S-phase after 48 hrs by propidium iodide staining based flow cytometry (reference value: 20.37 to 22.8%); assay type: functional
Mus musculus [21] = assay: Effect on caspase-3 protein expression in tumor tissues of Balb/c nude mouse xenografted with human NCI-H460 cells at 25 to 50 mg/kg, ip bid for 13 days measured on day 14 by Western blot analysis; assay type: functional, organism-based
Mus musculus [22] = assay: Toxicity in Kunming mouse assessed as signs of peritonitis or damage to heart at 50 mg/kg/day, ip for 14 consecutive days by microscopic method; assay type: organism-based; conditions: in vivo; in short: as §3
HepG2 [23] = assay: Induction of apoptosis in human HepG2 cells transfected with p53 siRNA assessed as necrotic apoptotic cells after 24 hrs by Annexin V-FITC/ propidium iodide staining based flow cytometry (reference value: 15.6 to 15.7%); assay type: functional
HepG2 [24] = assay: Cell cycle arrest in human HepG2 cells transfected with p53 siRNA assessed as accumulation at G1-phase after 48 hrs by propidium iodide staining based flow cytometry (reference value: 55.48 to 56.24%); assay type: functional

**Q.** Which results are given for `O=c1[nH]c2ccccc2cc1-c1nc2cc(Cl)ccc2[nH]1`?
**A.** IC50 (SK-OV-3): 10.5 µM; Activity (NCI-H460 [1]): Active; Activity (HepG2 [2]): 74.8%; Activity (Mus musculus [3]): Non-Toxic; Activity (Mus musculus [4]): Active; Activity (Mus musculus [5]): Active; IC50 (HepG2 [6]): 8.45 µM; IC50 (BEL-7404 tumor cell line): 16.5 µM; Activity (Mus musculus [7]): Non-Toxic; Activity (Mus musculus [8]): Active; IC50 (L02): > 100 µM; Activity (Mus musculus [9]): Non-Toxic; Activity (HepG2 [10]): 7.62%; T/C (NCI-H460 [11]): 30.7%; Activity (Mus musculus [12]): Non-Toxic; Activity (HepG2 [13]): 11.5%; IC50 (NCI-H460 [14]): 14.7 µM; inhibition in vivo at 25 mg/kg (NCI-H460 [15]): 51.9%; T/C (NCI-H460 [16]): 40.6%; Activity (HepG2 [17]): 32.3%; inhibition in vivo at 50 mg/kg (NCI-H460 [18]): 66.9%; Activity (Mus musculus [19]): Active; Activity (HepG2 [20]): 20.84%; Activity (Mus musculus [21]): inactive; Activity (Mus musculus [22]): Non-Toxic; Activity (HepG2 [23]): 6.08%; Activity (HepG2 [24]): 46.86%

**Q.** With `O=c1[nH]c2cc3c(cc2cc1-c1nc2cc(Cl)ccc2[nH]1)OCO3` as the compound, how does the IC50 (SK-OV-3) read?
**A.** 24.7 µM

**Q.** And the Activity (NCI-H460 [1])?
**A.** Active

**Q.** And the Activity (HepG2 [2])?
**A.** 74.6%

**Q.** And the Activity (Mus musculus [3])?
**A.** Non-Toxic

**Q.** What about the Activity (Mus musculus [4]) of the same compound?
**A.** Active

**Q.** And the Activity (Mus musculus [5])?
**A.** Active

**Q.** What about the IC50 (HepG2 [6]) of the same compound?
**A.** 10.6 µM

**Q.** And the IC50 (BEL-7404 tumor cell line)?
**A.** 9.06 µM

**Q.** What about the Activity (Mus musculus [7]) of the same compound?
**A.** Non-Toxic

**Q.** And the IC50 (L02)?
**A.** > 100 µM

**Q.** What about the Activity (Mus musculus [9]) of the same compound?
**A.** Non-Toxic

**Q.** And the Activity (HepG2 [10])?
**A.** 7.96%

**Q.** And the T/C (NCI-H460 [11])?
**A.** 38.1%

**Q.** What about the Activity (Mus musculus [12]) of the same compound?
**A.** Non-Toxic

**Q.** And the Activity (HepG2 [13])?
**A.** 11.2%

**Q.** And the IC50 (NCI-H460 [14])?
**A.** 30.4 µM

**Q.** What about the inhibition in vivo at 25 mg/kg (NCI-H460 [15]) of the same compound?
**A.** 46.2%

**Q.** And the T/C (NCI-H460 [16])?
**A.** 48.8%

**Q.** And the Activity (HepG2 [17])?
**A.** 18.96%

**Q.** What about the inhibition in vivo at 50 mg/kg (NCI-H460 [18]) of the same compound?
**A.** 55.1%

**Q.** What about the Activity (Mus musculus [19]) of the same compound?
**A.** Active

**Q.** And the Activity (HepG2 [20])?
**A.** 6.86%

**Q.** And the Activity (Mus musculus [21])?
**A.** inactive

**Q.** And the Activity (Mus musculus [22])?
**A.** Non-Toxic

**Q.** And the Activity (HepG2 [23])?
**A.** 6.29%

**Q.** What about the Activity (HepG2 [24]) of the same compound?
**A.** 74.18%
